Measurements: article PMC7557999 (ACS Omega, 2020)

Key:
[1] = tested on: MCF7 cells; test: MTT assay, MCF7 cell proliferation; format: cell-based; settings: Homo sapiens, MCF7, 24 h, read-out: IC50, MCF7 cell proliferation
In short: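 MCF7 cells were grown in DMEM or RPMI-1640 with 10% FBS at 37 °C and 5% CO2, then seeded in 96-well plates. Test compound was added at various amounts, with DMSO as vehicle, for 24 h. MTT (5 mg/mL stock) was added for 4 h, then SDS-HCl overnight. A570 was read and IC50 calculated by the plate reader. Values are mean ± SD of triplicate assays.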

[2] = biological target: T1, PTP1B (Homo sapiens, UniProt P18031); test: PTP activity assay; format: biochemical; settings: for inhibition type (Lineweaver–Burk plot), PTP1B: Lineweaver–Burk plot analysis
T1 sequence (P18031 3-277 limits assumed): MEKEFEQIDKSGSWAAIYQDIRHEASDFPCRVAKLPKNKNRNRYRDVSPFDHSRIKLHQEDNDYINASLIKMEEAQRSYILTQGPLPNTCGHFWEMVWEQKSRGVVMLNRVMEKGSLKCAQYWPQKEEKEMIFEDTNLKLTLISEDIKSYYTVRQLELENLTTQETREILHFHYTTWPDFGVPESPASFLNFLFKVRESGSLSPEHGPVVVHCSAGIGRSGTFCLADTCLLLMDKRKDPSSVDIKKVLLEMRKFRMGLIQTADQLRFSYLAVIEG
In short: (§1)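 Human catalytic domains were His-tagged, expressed in E. coli BL21(DE3) with 0.4 mM IPTG overnight at 20 °C, and purified under native conditions. The pNPP hydrolysis buffer was 10 mM NaAc-HAc, 1 mM EDTA, 1 mM DTT, pH 5.5, with 0.1 vol % test compound or DMSO at 37 °C. A405 was read every 20 s for 30 min.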

[3] = biological target: T2, SHP2 (Homo sapiens, UniProt Q06124); test: PTP activity assay; format: biochemical; settings: for inhibition type (Lineweaver–Burk plot), SHP2: Lineweaver–Burk plot analysis
T2 sequence (Q06124 247-517 limits assumed): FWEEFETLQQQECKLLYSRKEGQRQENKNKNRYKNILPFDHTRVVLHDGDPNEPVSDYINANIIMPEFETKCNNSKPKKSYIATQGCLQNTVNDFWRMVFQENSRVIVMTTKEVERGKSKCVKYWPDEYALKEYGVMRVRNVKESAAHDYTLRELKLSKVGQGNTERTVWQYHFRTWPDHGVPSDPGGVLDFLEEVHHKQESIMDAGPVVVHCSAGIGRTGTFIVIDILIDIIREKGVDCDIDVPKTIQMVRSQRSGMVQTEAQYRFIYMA
In short: as §1

[4] = biological target: T3, SHP1 (Homo sapiens, UniProt P29350); test: PTP activity assay; format: biochemical; settings: for inhibition type (Lineweaver–Burk plot), SHP1: Lineweaver–Burk plot analysis
T3 sequence (P29350 244-515 limits assumed): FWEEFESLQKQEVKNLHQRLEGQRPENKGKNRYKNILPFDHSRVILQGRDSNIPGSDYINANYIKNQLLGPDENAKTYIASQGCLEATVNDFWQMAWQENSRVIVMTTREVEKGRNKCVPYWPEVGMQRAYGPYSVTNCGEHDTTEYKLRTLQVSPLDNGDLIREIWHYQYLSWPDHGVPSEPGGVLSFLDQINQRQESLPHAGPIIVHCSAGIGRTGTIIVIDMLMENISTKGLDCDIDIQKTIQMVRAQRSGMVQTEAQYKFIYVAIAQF
In short: as §1

[5] = biological target: T4, STEP (Homo sapiens, UniProt P54829); test: PTP activity assay; format: biochemical
T4 sequence (P54829 300-555 limits assumed): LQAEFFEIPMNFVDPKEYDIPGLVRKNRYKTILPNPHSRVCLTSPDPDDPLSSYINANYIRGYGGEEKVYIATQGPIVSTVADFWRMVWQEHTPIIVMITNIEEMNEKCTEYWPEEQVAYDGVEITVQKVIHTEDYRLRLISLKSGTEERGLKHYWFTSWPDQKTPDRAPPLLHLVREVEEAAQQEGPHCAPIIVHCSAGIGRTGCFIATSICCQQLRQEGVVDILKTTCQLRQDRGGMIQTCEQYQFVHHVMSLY
In short: as §1

[6] = biological target: T5, LYP (Homo sapiens, UniProt Q9Y2R2); test: PTP activity assay; format: biochemical
T5 sequence (Q9Y2R2 24-289 limits assumed): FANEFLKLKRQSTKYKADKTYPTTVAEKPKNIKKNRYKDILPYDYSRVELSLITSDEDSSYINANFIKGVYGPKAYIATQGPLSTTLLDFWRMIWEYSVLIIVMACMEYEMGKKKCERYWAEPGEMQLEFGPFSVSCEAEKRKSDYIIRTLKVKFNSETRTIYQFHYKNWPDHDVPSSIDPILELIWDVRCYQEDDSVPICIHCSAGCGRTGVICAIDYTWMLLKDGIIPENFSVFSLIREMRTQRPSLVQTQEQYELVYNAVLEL
In short: as §1

[7] = tested on: MCF7 cells; test: Colony formation assay; format: cell-based, Human; settings: 0.15, 0.45 and 0.75 μM, 6 days
[8] = tested on: p-ERK; test: Western blotting of ERK phosphorylation in MCF7 cells; format: cell-based, Human; settings: MCF7 cells, 1.5, 7.5 and 15 μM, 24 h
In short: (§2)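 MCF7 cells were treated for 24 h with 0, 1.5, 7.5 or 15 μM test compound. Lysates were immunoblotted with antibodies to c-JUN, p-ERK and total ERK, with GAPDH as internal control.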

[9] = tested on: c-JUN; test: Western blotting of c-JUN in MCF7 cells; format: cell-based, Human; settings: MCF7 cells, 1.5, 7.5 and 15 μM, 24 h
In short: as §2

[10] = tested on: MCF7 cells; test: RNA sequencing assay of treated MCF7 cells; format: cell-based, Human; settings: vs control, three repeats
In short: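 MCF7 cells were treated with test compound alongside a control group, three repeats per group. Libraries were prepared with NEBNext Ultra and sequenced on an Illumina HiSeq. Differential expression used DESeq/Cuffdiff with cutoffs of log2 fold change >1 or […], Q value <0.05 and FPKM >1.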

Compound	IC50 [1]	IC50 [2]	inhibition type (Lineweaver–Burk plot), PTP1B [2]	IC50 [3]	inhibition type (Lineweaver–Burk plot), SHP2 [3]	IC50 [4]	inhibition type (Lineweaver–Burk plot), SHP1 [4]	IC50 [5]	IC50 [6]	colony formation of MCF7 cells [7]	ERK phosphorylation (western blot) [8]	JUN protein expression (western blot) [9]	CXCL2 log 2 fold change [10]	CXCL3 log 2 fold change [10]	CXCL8 log 2 fold change [10]	CXCL10 log 2 fold change [10]	DDIT3 log 2 fold change [10]	GADD45A log 2 fold change [10]	IFI16 log 2 fold change [10]	IFI27 log 2 fold change [10]	also measured
O=c1[nH]cc(F)c(=O)[nH]1 [5-fluorouracil, reference compound]	25.1 ± 8.8 µM	–	–	–	–	–	–	–	–	–	–	–	–	–	–	–	–	–	–	–	–
CC(=O)OC[C@]12Oc3c(-c4ccc(O)c5c4O[C@@]4(COC(C)=O)C(=C(O)C[C@@H](C)[C@H]4OC(C)=O)C5=O)ccc(O)c3C(=O)C1=C(O)C[C@@H](C)[C@H]2OC(C)=O [PXA, Phomoxanthone A]	16.4 ± 1.96 µM	13 ± 1.13 µM	noncompetitive inhibitors	20.5 ± 4.45 µM	noncompetitive inhibitors	36.5 ± 2.02 µM	competitive inhibitors	> 150 µM	> 150 µM	significantly reduced the colony formation	increased ERK phosphorylation	upregulated the JUN protein expression	3.24	1.65	5.45	6.84	2.87	1.41	1.18	4.22	IL1A log 2 fold change [10]: 4.78; IL1B log 2 fold change [10]: 3.30; IL6 log 2 fold change [10]: 4.00; IL18 log 2 fold change [10]: 1.78; IL24 log 2 fold change [10]: 6.37; IL32 log 2 fold change [10]: 1.57; IL33 log 2 fold change [10]: 4.45; IRF1 log 2 fold change [10]: 1.50; IRF7 log 2 fold change [10]: 2.76; JUN log 2 fold change [10]: 3.32; NFKB2 log 2 fold change [10]: 1.62; RELB log 2 fold change [10]: 2.43; XAF1 log 2 fold change [10]: 4.83
CC(=O)OC[C@]12Oc3ccc(-c4ccc(O)c5c4O[C@@]4(COC(C)=O)C(=C(O)C[C@@H](C)[C@H]4OC(C)=O)C5=O)c(O)c3C(=O)C1=C(O)C[C@@H](C)[C@H]2OC(C)=O [PXB, Phomoxanthone B]	16.2 ± 2.59 µM	14.3 ± 2.2 µM	noncompetitive inhibitors	11.9 ± 3.02 µM	noncompetitive inhibitors	32.1 ± 3.74 µM	competitive inhibitors	> 150 µM	> 150 µM	significantly reduced the colony formation	increased ERK phosphorylation	upregulated the JUN protein expression	3.19	1.58	5.22	5.96	2.92	1.39	1.15	4.02	IL1A log 2 fold change [10]: 4.87; IL1B log 2 fold change [10]: 3.23; IL6 log 2 fold change [10]: 3.98; IL18 log 2 fold change [10]: 1.73; IL24 log 2 fold change [10]: 7.08; IL32 log 2 fold change [10]: 1.56; IL33 log 2 fold change [10]: 4.82; IRF1 log 2 fold change [10]: 1.34; IRF7 log 2 fold change [10]: 2.53; JUN log 2 fold change [10]: 3.16; NFKB2 log 2 fold change [10]: 1.69; RELB log 2 fold change [10]: 2.51; XAF1 log 2 fold change [10]: 4.41
